The values below come from ChEMBL document CHEMBL1121480, “Conversion of ergolines to hexahydro- and octahydrobenzo[f]quinolines (depyrroloergolines)” (1980).

Holding throughout (assay type): functional
For experiment [1], the system named is Rattus norvegicus. Kind of experiment: Evaluated for the rat turning after administration of 1 mg/kg intraperitoneally. The conditions noted are these: route intraperitoneal.
Experiment [2] deals with Rattus norvegicus. Briefly: Evaluated for the prolactin inhibition at the dose 50 ug/kg administered intraperitoneally (treatment). In short, it runs like this:
(§1)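 Reserpinized male rats given 50 μg/kg ip; serum prolactin (ng/mL) measured by the method of Clemens et al. against vehicle controls; % inhibition from treated vs control means; mean ± SEM of 10 rats; significance versus control.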

Experiment [3] deals with Rattus norvegicus. Briefly: Evaluated for the Average turns per first 15 minutes after administration of 1 mg/kg intraperitoneally. The conditions noted are these: route intraperitoneal.
The test system of experiment [4] is Rattus norvegicus. Briefly: Evaluated for the prolactin inhibition at the dose 50 ug/kg administered intraperitoneally. The conditions noted are these: ip. The essentials:
as §1

With `C[C@@H](CO)NC(=O)C1C=C2c3ccccc3CC[C@H]2N(C)C1` (some centres undefined) [DEPYRROLO ERGONOVINE], the Rat turning with Rattus norvegicus [1] was determined as 0%. In the experiment on Rattus norvegicus [2], this molecule came in with a serum prolactin level of 28.4 ng/mL. Moreover, the “Average turns/first 15 min” value with Rattus norvegicus [3] stood at 0. In addition, in the experiment with Rattus norvegicus [4], the inhibition in vivo – broadly, the relative decrease from the control value, in per cent – at 0.05 mg/kg was -24%.

In the case of `C[C@@H](CO)NC(=O)[C@@H]1C=C2c3cccc4[nH]cc(c34)C[C@H]2N(C)C1.O=C(O)/C=C\C(=O)O` [ERGONOVINE MALEATE], the Rat turning with Rattus norvegicus [1] was 0%. In the experiment on Rattus norvegicus [2], the serum prolactin level was found to be 11.7 ng/mL. Also, the “Average turns/first 15 min” value in the experiment on Rattus norvegicus [3] is reported as 0. Besides, in the experiment with Rattus norvegicus [4], the inhibition in vivo at 0.05 mg/kg amounted to 36%.

`CCCN1C[C@H](CSC)C[C@@H]2c3ccccc3CC[C@H]21.O=C(O)C(=O)O` [DEPYRROLO PERGOLIDE]: the Rat turning with Rattus norvegicus [1] is recorded as 67%. The molecule further returned a serum prolactin level in the experiment on Rattus norvegicus [2] of 11.6 ng/mL. The “Average turns/first 15 min” value in the experiment with Rattus norvegicus [3] is on record as 48. Also, the inhibition in vivo at 0.05 mg/kg in the experiment on Rattus norvegicus [4] came to 35%.

As for `CC1=C[C@@H]2c3cccc4[nH]cc(c34)C[C@H]2N(C)C1` [AGROCLAVINE], the Rat turning with Rattus norvegicus [1] is reported as 100%. This molecule also showed a serum prolactin level in the experiment on Rattus norvegicus [2] of 11.7 ng/mL. Also, in the experiment on Rattus norvegicus [3], the “Average turns/first 15 min” value amounted to 95. The inhibition in vivo at 0.05 mg/kg in the experiment on Rattus norvegicus [4] was determined as 63%.

In the experiment on Rattus norvegicus [1], `CCCN1C[C@H](CSC)C[C@@H]2c3cccc4[nH]cc(c34)C[C@H]21` [PERGOLIDE] came in with a Rat turning of 100%. The serum prolactin level in the experiment with Rattus norvegicus [2] came to 1.6 ng/mL. Moreover, the “Average turns/first 15 min” value in the experiment on Rattus norvegicus [3] was 102. In the experiment with Rattus norvegicus [4], the inhibition in vivo at 0.05 mg/kg amounted to 95%.

In turn, `CC1=C[C@@H]2c3ccccc3CC[C@H]2N(C)C1.O=C(O)C(=O)O` [DEPYRROLO AGROCLAVINE] displayed a Rat turning with Rattus norvegicus [1] of 0%. The same molecule displayed a serum prolactin level in the experiment on Rattus norvegicus [2] of 35.2 ng/mL. Further, the “Average turns/first 15 min” value in the experiment with Rattus norvegicus [3] is 0. The inhibition in vivo at 0.05 mg/kg in the experiment on Rattus norvegicus [4] was determined as 9%.
